Results on 37 molecules are retold here after ChEMBL document CHEMBL4004835, “Discovery of Novel Disruptor of Silencing Telomeric 1-Like (DOT1L) Inhibitors using a Target-Specific Scoring Function for the (S)-Adenosyl-l-methionine (SAM)-Dependent Methyltransferase Family” (J Med Chem, 2017).

SMILES strings stand for the structures. Calls of active or inactive are those of the source. The rule behind the calls is not given here.

What is called inhibition is the drop in the measured response relative to a control, in per cent. As a reminder, the IC50 is the point on the concentration scale where inhibition reaches its midpoint.

In assay [1] the target is T1, Histone-lysine N-methyltransferase, H3 lysine-79 specific (Homo sapiens, UniProt Q8TEK3). In words: Inhibition of N-terminal 6His-tagged human DOT1L (1 to 416 residues) expressed in Escherichia coli BL21(DE3) at 50 uM using histone H3 as substrate preincubated for 15 mins followed by SAM addition measured after 60 mins by AlphaLISA assay. The procedure, abridged:
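DOT1L (80 nM final) preincubated with compound 15 min at 25 °C; SAM 1 mM and oligonucleosomes 0.25 ng/μL added in 50 mM Tris-HCl pH 8.0, 150 mM NaCl, 3 mM MgCl2, 0.1% BSA, 60 min at 25 °C; stopped with high-salt buffer; H3K79me2 detected with anti-H3 acceptor beads, biotinylated antibody, then streptavidin donor beads.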
A general note: In Alpha technology, singlet oxygen from a donor bead excites a nearby acceptor bead.
Target sequence in this assay (Q8TEK3 whole entry, looked up, the tested form may be a part): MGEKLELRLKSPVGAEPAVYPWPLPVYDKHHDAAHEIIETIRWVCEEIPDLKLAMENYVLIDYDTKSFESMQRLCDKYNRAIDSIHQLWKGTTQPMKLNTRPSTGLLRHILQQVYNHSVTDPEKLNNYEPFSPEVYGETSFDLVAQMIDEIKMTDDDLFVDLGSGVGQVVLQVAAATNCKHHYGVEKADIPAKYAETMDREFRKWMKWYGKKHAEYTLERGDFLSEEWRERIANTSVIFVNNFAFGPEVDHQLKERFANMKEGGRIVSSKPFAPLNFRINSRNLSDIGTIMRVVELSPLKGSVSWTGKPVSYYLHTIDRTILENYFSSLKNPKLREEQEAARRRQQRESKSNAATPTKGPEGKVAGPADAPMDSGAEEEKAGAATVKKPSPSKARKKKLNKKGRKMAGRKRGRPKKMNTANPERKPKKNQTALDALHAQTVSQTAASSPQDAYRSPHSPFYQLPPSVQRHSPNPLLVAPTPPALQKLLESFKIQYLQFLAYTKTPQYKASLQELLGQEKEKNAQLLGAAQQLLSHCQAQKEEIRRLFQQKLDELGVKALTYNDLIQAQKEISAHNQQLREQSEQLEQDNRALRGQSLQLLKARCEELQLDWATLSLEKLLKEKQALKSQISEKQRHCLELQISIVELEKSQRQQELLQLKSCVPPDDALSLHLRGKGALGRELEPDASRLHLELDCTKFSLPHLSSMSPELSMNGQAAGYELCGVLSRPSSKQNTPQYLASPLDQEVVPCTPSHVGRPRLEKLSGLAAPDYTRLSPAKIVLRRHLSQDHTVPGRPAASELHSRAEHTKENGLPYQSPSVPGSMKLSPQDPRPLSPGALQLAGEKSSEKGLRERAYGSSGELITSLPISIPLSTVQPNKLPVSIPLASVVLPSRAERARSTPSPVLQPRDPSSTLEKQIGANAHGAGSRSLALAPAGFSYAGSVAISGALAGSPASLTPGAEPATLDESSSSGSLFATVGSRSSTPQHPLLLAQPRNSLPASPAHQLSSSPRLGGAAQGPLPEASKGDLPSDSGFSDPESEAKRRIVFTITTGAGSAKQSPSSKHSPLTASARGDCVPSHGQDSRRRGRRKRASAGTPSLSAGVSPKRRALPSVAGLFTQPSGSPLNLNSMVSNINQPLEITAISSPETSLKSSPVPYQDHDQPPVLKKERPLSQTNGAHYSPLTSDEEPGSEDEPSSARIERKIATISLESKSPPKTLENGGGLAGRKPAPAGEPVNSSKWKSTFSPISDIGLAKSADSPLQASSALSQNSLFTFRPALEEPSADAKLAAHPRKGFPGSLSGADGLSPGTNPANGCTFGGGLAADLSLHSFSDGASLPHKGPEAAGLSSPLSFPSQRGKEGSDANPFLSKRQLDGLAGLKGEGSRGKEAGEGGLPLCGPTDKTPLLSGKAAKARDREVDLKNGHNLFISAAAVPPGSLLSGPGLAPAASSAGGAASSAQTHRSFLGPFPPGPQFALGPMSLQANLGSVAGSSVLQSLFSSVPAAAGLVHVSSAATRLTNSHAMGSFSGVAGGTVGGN

For assay [2], the target named is T1, Histone-lysine N-methyltransferase, H3 lysine-79 specific. The experiment in a line: Inhibition of N-terminal 6His-tagged human DOT1L (1 to 416 residues) expressed in Escherichia coli BL21(DE3) at 50 uM preincubated for 15 mins followed by [3H]-SAM addition measured after 120 mins by radioactive methylation assay. An outline of the steps: (§1)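 DOT1L and compound preincubated 15 min at room temperature; oligonucleosome and 3H-SAM added; reaction 120 min at room temperature, stopped with cold SAM; transferred to 0.5% PEI-pretreated filter plate, washed 3× with water, read by liquid scintillation counting.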
Target sequence in this assay (Q8TEK3 whole entry, looked up, the tested form may be a part): as above

Assay [3] shares this target. In words: Inhibition of N-terminal 6His-tagged human DOT1L (1 to 416 residues) expressed in Escherichia coli BL21(DE3) at preincubated for 15 mins followed by [3H]-SAM addition measured after 120 mins by radioactive methylation assay. The procedure, abridged:
as §1
Target sequence in this assay (Q8TEK3 whole entry, the tested form may be a part): as the sequence (Q8TEK3 whole entry, looked up, the tested form may be a part) above

Assay [4] has the same target. The experiment in a line: Inhibition of N-terminal 6His-tagged human DOT1L (1 to 416 residues) expressed in Escherichia coli BL21(DE3) at 50 and 100 uM preincubated for 15 mins followed by [3H]-SAM addition measured after 120 mins by radioactive methylation assay. The procedure, abridged: as §1
Target sequence in this assay (Q8TEK3 whole entry, looked up, the tested form may be a part): as above

In assay [1], `CC(C)N(CCCNC(=O)Nc1ccc(C(C)(C)C)cc1)C[C@H]1O[C@@H](n2ccc3c(N)ncnc32)[C@H](O)[C@@H]1O` returned an inhibition above 40%. On to `Cc1nc2ccccc2n1Cc1nnc2sc(-c3ccc(F)c(Br)c3)nn12`, for which, in assay [2], the inhibition turned out to be 49%. For `COc1cccc(-c2nn3c(Cn4nnc5ccccc54)nnc3s2)c1`, in assay [2], the inhibition worked out at 70%. In assay [3], the IC50 was determined as 6.47 µM. Turning to `Cc1ccc(OCc2nn3c(Cn4nnc5ccccc54)nnc3s2)cc1`, in assay [2], the inhibition amounted to 52%. Molecule `O=C1C/C(=N\Nc2nc(-c3cccc(O)c3)cs2)c2ccccc21` registered an inhibition in assay [1] above 40%. For the same molecule, the inhibition entry in assay [4] was “Active”.

Consider `Fc1cccc(-c2nn3c(CN4CCCCC4)nnc3s2)c1`, for which the inhibition in assay [2] came to 6%. Regarding `COc1ccccc1-c1nn2c(Cn3nnc4ccccc43)nnc2s1`, the inhibition in assay [2] is 55%.

As for `Fc1cccc(-c2nn3c(CSc4ccccc4)nnc3s2)c1`, the inhibition in assay [2] is 21%. Consider `c1coc(-c2nn3c(Cn4nnc5ccccc54)nnc3s2)c1`, for which the inhibition in assay [2] came to 48%. On the same count and under the same terms, the same measure for `CCCc1nnc2sc(-c3cccc(F)c3)nn12`: 35%; for `Fc1cccc(-c2nn3c(Cc4ccccc4F)nnc3s2)c1`: 25%; for `COc1ccc(-c2nn3c(Cn4nnc5ccccc54)nnc3s2)cc1`: 54%. Take `c1ccc(Cc2nn3c(Cn4nnc5ccccc54)nnc3s2)cc1`: in assay [2], the inhibition is 63%. Besides, the IC50 in assay [3] was 19.4 µM. Regarding `Fc1cccc(-c2nn3c(-c4cccc(F)c4)nnc3s2)c1`, the inhibition in assay [2] is 11%. As to `Brc1ccc(-c2nn3c(Cn4nnc5ccccc54)nnc3s2)cc1`, the inhibition in assay [2] came out at 50%. For `c1ccc2c(c1)nnn2Cc1nnc2sc(C34CC5CC(CC(C5)C3)C4)nn12`, in assay [2], the inhibition was found to be 38%. As to `Cc1ccc(-c2nn3c(Cn4cnc5ccccc54)nnc3s2)cc1C`, the inhibition in assay [2] was 72%. Moreover, the half-maximal inhibitory concentration (IC50) in assay [3] is 17.4 µM. Turning to `Fc1cccc(-c2nn3c(Cc4ccccc4)nnc3s2)c1`, the inhibition in assay [2] stood at 33%. For the molecule `Cc1ccccc1Cc1nnc2sc(-c3cccc(F)c3)nn12`, the inhibition in assay [2] is 27%. With `Brc1cccc(-c2nn3c(Cn4cnc5ccccc54)nnc3s2)c1`, in assay [2], the inhibition stood at 62%. The IC50 in assay [3] was 4.09 µM. For `COc1ccc(-c2nn3c(Cn4nnc5ccccc54)nnc3s2)cc1OC`, the inhibition in assay [2] was determined as 56%. In the case of `CCOc1cc(CNCc2ccc(C(=O)O)cc2)ccc1OCc1cccs1`, the inhibition in assay [1] was above 40%. Further, the inhibition entry in assay [4] is “Active”.

On to `c1ccc(-c2nn3c(Cn4cnc5ccccc54)nnc3s2)cc1`, for which the inhibition in assay [2] amounted to 55%.

With `c1ccc2c(c1)nnn2Cc1nnc2sc(-c3ccc4c(c3)OCO4)nn12`, in assay [2], the inhibition turned out to be 65%. Besides, in assay [3], the IC50 was 3.96 µM.

For the molecule `c1ccc2c(c1)nnn2Cc1nnc2sc(-c3ccc4c(c3)OCCO4)nn12`, in assay [2], the inhibition amounted to 66%. In assay [3], the IC50 worked out at 8.4 µM. Take `Fc1ccc(-c2nn3c(Cn4nnc5ccccc54)nnc3s2)cc1`: in assay [2], the inhibition was found to be 69%. Besides, the IC50 in assay [3] came to 4.64 µM.

For `c1ccc(-c2nn3c(Cn4nnc5ccccc54)nnc3s2)nc1`, in assay [2], the inhibition came out at 53%.

Regarding `Cc1ccc(Cn2c(SCC(=O)N/N=C/c3ccc(O)cc3)nc3ccccc32)cc1`, the inhibition in assay [1] is above 40%. The inhibition entry in assay [4] is “Active”. With `Fc1cccc(-c2nn3c(CCc4ccccc4)nnc3s2)c1`, the inhibition in assay [2] was 18%. With `Cc1cccc(OCc2nn3c(Cn4nnc5ccccc54)nnc3s2)c1`, the inhibition in assay [2] came to 50%. For the molecule `Fc1cccc(-c2nn3c(-c4ccccc4)nnc3s2)c1`, the inhibition in assay [2] is 15%.

In the case of `c1ccc(OCc2nn3c(Cn4nnc5ccccc54)nnc3s2)cc1`, in assay [2], the inhibition came to 43%. For `Cc1ccccc1-c1nn2c(Cn3nnc4ccccc43)nnc2s1`, the inhibition in assay [2] amounted to 55%. `Fc1cccc(-c2nn3c(Cn4cnc5ccccc54)nnc3s2)c1`: the inhibition in assay [2] worked out at 57%.

In the case of `CCc1nnc2sc(-c3cccc(F)c3)nn12`, the inhibition in assay [2] came to 13%.

As to `CCOc1ccc(-c2nn3c(Cn4nnc5ccccc54)nnc3s2)cc1`, the inhibition in assay [2] amounted to 50%. Regarding `CC(C)(C)c1ccc(-c2nn3c(Cn4nnc5ccccc54)nnc3s2)cc1`, in assay [2], the inhibition was 67%. Further, the IC50 in assay [3] came out at 4.48 µM.
